Screens deposited in PubChem by several laboratories.
MEKK2 mut-MEK5 = MEK5 binding signal on mutant MEKK2 PB1, primary screen, biochemical, multiplex bead flow cytometry, Alexa488-MEK5. percent response, % at 10 µM. Alexa488-MEK5 binding to MEKK2 mutant. 290,000 compounds, 0.35% hits; in the data active = percent response above about 24%, passing the limit was not always enough
GSK3B inh = human GSK3beta kinase inhibitors, primary screen, biochemical, cell-free homogeneous, HTS; 300,000 compounds, 0.038% hits; Glycogen synthase kinase-3 beta (Homo sapiens), P49841; GST-GSK3beta kinase, ADP-Glo luminescence, 60 min; active compounds read low; activity score (negative = inhibition), % at 10 µM; AID 2097, 2009;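 active = more than half of replicate wells score below -50%, meaning over 50% inhibition versus plate controls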
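Test system: GST-tagged human GSK3beta kinase, cell-free; evaluation: activity score scaled between in-plate DMSO and GW8510 controls; measured by: ADP-Glo luminescence; incubation: 60 min reaction, RT; benchmarks: DMSO and 20 µM GW8510; reagent: peptide substrate plus 25 µM ATP (final); medium: Tris/MgCl2 kinase buffer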
GSK3A inh = blockers of GSK3A enzyme activity – biochemical, luminescence, cell-free homogeneous, HTS, primary screen. Glycogen synthase kinase-3 alpha (Homo sapiens), P49840. GSK-3 alpha kinase, ADP-Glo luminescence, 60 min. inhibition, % at 10 µM. 320,000 compounds, 0.1% hits. AID 2650, 2010;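 active = more than half of replicates show inhibition above 20%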;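 note: GST-tagged GSK-3 alpha with peptide substrate and 25 µM ATP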
STK33 inh = inhibitors of purified STK33 kinase, primary screen, biochemical, ADP-Glo luminescence, homogeneous, cell-free; MBP phosphorylation; inhibition, % at 10 µM; 320,000 compounds, 0.073% hits; AID 2661, 2010;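 active = inhibition at or above 25%, using the most active replicate where run in duplicate; inactive = inhibition below 25%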
Target sequence (Q9BYT3 whole entry, looked up): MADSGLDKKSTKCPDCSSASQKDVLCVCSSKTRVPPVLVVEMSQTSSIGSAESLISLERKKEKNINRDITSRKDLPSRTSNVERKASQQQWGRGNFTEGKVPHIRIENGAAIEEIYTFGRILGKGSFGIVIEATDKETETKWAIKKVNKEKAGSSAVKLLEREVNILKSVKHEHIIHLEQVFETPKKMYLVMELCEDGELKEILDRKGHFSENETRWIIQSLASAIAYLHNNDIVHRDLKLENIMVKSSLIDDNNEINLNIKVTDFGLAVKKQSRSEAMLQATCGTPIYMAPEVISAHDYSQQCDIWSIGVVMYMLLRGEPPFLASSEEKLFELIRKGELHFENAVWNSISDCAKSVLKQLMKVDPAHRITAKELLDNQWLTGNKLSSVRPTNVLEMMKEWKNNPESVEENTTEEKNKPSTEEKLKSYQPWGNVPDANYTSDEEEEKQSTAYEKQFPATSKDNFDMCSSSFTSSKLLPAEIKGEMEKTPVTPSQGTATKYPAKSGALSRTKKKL
MEKK2 WT-MEK5 = modulators of MEK5 binding to wildtype MEKK2, primary screen, biochemical, multiplex bead flow cytometry, Alexa488-MEK5; Mitogen-activated protein kinase kinase kinase 2 (Homo sapiens), Q9Y2U5; Alexa488-MEK5 binding to MEKK2 WT; actives lie on both sides; binding response (% of control), % at 10 µM; 290,000 compounds, 1.1% hits; AID 1531, 2009; in the data active = binding response below about 67% or above about 130%
MEKK3 PB1 HTS = modulators of MEKK3-MEK5 PB1 binding, primary screen, biochemical, wildtype MEKK3, multiplex bead flow cytometry, Alexa488-MEK5. bead-based flow cytometry, Alexa488-MEK5 binding to MEKK3; actives lie on both sides; 0 = blocked by unlabeled MEK5, 100 = vehicle. binding response (% of control), % at 10 µM. 290,000 compounds, 1.4% hits;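 active = binding response more than 3 SD above or below the average of its plate-row segment, actives on both sides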;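 note: Alexa488 bead fluorescence after subtracting the streptavidin-only scavenger bead signal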
MEKK2wt confirm = modulators of MEK5 binding to wildtype MEKK2, confirmation, biochemical, single concentration, multiplex bead flow cytometry; shares compounds with MEKK3 PB1 HTS; binding response (% of control), % at 10 µM; Alexa488-MEK5 binding to MEKK2 WT; actives lie on both sides; 5,900 compounds, 2.4% hits; AID 1892, 2009; in the data active = binding response below about 16% or above about 210%; inactive = in between
MEKK2mut-MEK5 = mutant MEKK2 PB1-MEK5 binding signal retest – biochemical, single concentration, multiplex bead flow cytometry, confirmation. shares compounds with MEKK3 PB1 HTS. Alexa488-MEK5 binding to MEKK2 mutant. percent response, % at 10 µM. 5,900 compounds, 2% hits. AID 1893, 2009; in the data active = percent response mostly above about 71%, no sharp cut-off; inactive = mostly below about 38%;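 note: higher means compound restores mutant binding toward wildtype level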
MEKK3 confirm = MEKK3 wild-type PB1 binding to MEK5, inhibitors, confirmation, biochemical, bead multiplex flow cytometry, single concentration, wildtype | shares compounds with MEKK3 PB1 HTS | 5,900 compounds, 1.8% hits | binding response (% of control), % at 10 µM | AID 1894, 2009 | Alexa488-MEK5 binding to MEKK3; active compounds read low;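 active = binding response below 72% of control, or above a set upper limit, though filed actives all read lower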;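 note: lower values mean stronger disruption of MEK5 binding to MEKK3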
Large screens that a line does not name were inactive (follow-up assays come after a bar, where shown); [ ] = another dose, or the depositor's remark. In the library only some 2.1% were active in any assay of this set; here they are far more common.

CC(C)(C)c1ccc(OCC(O)CN(CCO)CC(O)Cn2ccc3ccccc32)cc1 (stereo not given)	MEKK3 PB1 HTS 133 | MEKK2wt confirm inactive | MEKK2mut-MEK5 inactive | MEKK3 confirm inactive
COCCCN1C(=O)C(=O)/C(=C(/O)c2ccc(S(=O)(=O)N3CCOCC3)cc2)C1c1ccc(Cl)cc1 (stereo not given)	none
COc1cc(C(=O)NCCCNc2nc3cc(C)c(C)cc3cc2C#N)cc(OC)c1OC	none
Cc1ccc(C)c(NC(=O)CCn2nc(C)cc2C)c1	none
Cc1ccc(/C=N/NC(=O)CCCOc2ccc(Cl)cc2Cl)cc1	MEKK3 PB1 HTS 137 | MEKK2wt confirm inactive | MEKK2mut-MEK5 inactive | MEKK3 confirm inactive
CCN1CCc2nc(NC(=O)Cc3ccc4c(c3)OCCO4)sc2C1	MEKK2 WT-MEK5 140 | MEKK2wt confirm inactive | MEKK2mut-MEK5 inactive | MEKK3 confirm inactive
O=C(CCCOc1ccc(Cl)cc1Cl)N/N=C/c1ccccc1	none
CCOC(=O)c1ccc(NC(=S)NC(=O)C2CCCC2)cc1	none
COc1cc(C(CCN2CCCCC2)c2c(OC)cc(OC)c3c(-c4ccccc4)cc(=O)oc23)cc(OC)c1OC (stereo not given)	none
Cc1ccc(C(=O)C[n+]2cccc3cc(C)ccc32)cc1	MEKK3 PB1 HTS 25[inhibitor] (no result: MEKK2 mut-MEK5, MEKK2 WT-MEK5) | MEKK2wt confirm inactive | MEKK2mut-MEK5 inactive | MEKK3 confirm inactive
COc1ccc(OCc2cc(C(=O)N(C)Cc3cc(C4CC4)n[nH]3)no2)c(Cl)c1	none
CN(C)c1ccc(/C=C(/NC(=O)c2ccccc2)C(=O)NCCCn2ccnc2)cc1	none
CCN1CCc2nc(NC(=O)CC(c3ccccc3)c3ccccc3)sc2C1	MEKK2 mut-MEK5 44, MEKK2 WT-MEK5 183 | MEKK2wt confirm inactive | MEKK2mut-MEK5 inactive | MEKK3 confirm inactive
CCOC(=O)CNC(=O)c1sc(NC(=O)/C=C/c2ccccc2)nc1C	none
Cc1ccc(CSc2nnc3ccc(-c4ccncc4)nn23)cc1	MEKK3 PB1 HTS 63.0[inhibitor] | MEKK2wt confirm inactive | MEKK2mut-MEK5 inactive | MEKK3 confirm inactive
COc1ccc(-c2nn(-c3ccccc3C)cc2CNCc2cccnc2)cc1F	none
Cc1cccn2c(NC(=O)c3cccs3)c(-c3ccccc3)nc12	MEKK3 PB1 HTS 138 | MEKK2wt confirm inactive | MEKK2mut-MEK5 inactive | MEKK3 confirm inactive
COCCNc1nnc(SCC(=O)Nc2cc(-c3ccccc3)nn2-c2ccccc2)s1	MEKK3 PB1 HTS 68.0[inhibitor] | MEKK2wt confirm inactive | MEKK2mut-MEK5 inactive | MEKK3 confirm inactive
CCCCCC(=O)Nc1cccc(C2=NOC3(C2)C[C@H](C(N)=O)N(C(=O)COc2ccc(Cl)cc2)C3)c1 (stereo not given in full)	MEKK2 WT-MEK5 6.0[inhibitor], MEKK3 PB1 HTS 3.0[inhibitor] | MEKK2wt confirm inactive | MEKK2mut-MEK5 inactive | MEKK3 confirm inactive
CCOC(=O)N/N=C(\C)c1ccc(C)c([N+](=O)[O-])c1	MEKK3 PB1 HTS 132 | MEKK2wt confirm inactive | MEKK2mut-MEK5 inactive | MEKK3 confirm inactive
CCc1nnc(NS(=O)(=O)c2ccc(N=Cc3c(C)[nH]n(-c4ccc(C)c(C)c4)c3=O)cc2)s1	MEKK3 PB1 HTS 160 | MEKK2wt confirm inactive | MEKK2mut-MEK5 inactive | MEKK3 confirm inactive
COC(=O)Cn1c(=NC(=O)c2ccc(Cl)s2)sc2cc(F)ccc21	MEKK3 PB1 HTS 134 | MEKK2wt confirm inactive | MEKK2mut-MEK5 inactive | MEKK3 confirm inactive
O=C(Cc1ccc(F)cc1)Nc1ccc(Cl)cn1	none
O=C(NCc1cccs1)c1cccc(S(=O)(=O)N2CCCCC2)c1	none
Cn1nc(-c2ccc(Cl)cc2)c2cc(C(=O)NCCCN3CCOCC3)sc21	MEKK2 WT-MEK5 154.0 | MEKK2wt confirm inactive | MEKK2mut-MEK5 inactive | MEKK3 confirm inactive
O=C(Cc1ccccc1)c1ccccc1C(=O)N1CCCCC1	none
Cc1ccc(NC(=O)c2ccc(CNc3c(N4CCC(C)CC4)c(=O)c3=O)cc2)cc1	none
CCCSc1nc(N)cc(=O)[nH]1	MEKK2 WT-MEK5 46.0[inhibitor], MEKK3 PB1 HTS 35.0[inhibitor] | MEKK2wt confirm inactive | MEKK2mut-MEK5 inactive | MEKK3 confirm inactive
COC(=O)CC1C(=O)NCCN1C(=O)Nc1ccc(Cl)cc1 (stereo not given)	MEKK2 WT-MEK5 2.0[inhibitor] | MEKK2wt confirm inactive | MEKK2mut-MEK5 inactive | MEKK3 confirm inactive
CCOC(=O)c1c(NC(=O)c2nn(C)cc2[N+](=O)[O-])sc(C)c1C	none
O/N=C/c1cn(-c2ccccc2)nc1-c1ccccc1	none
CCOC(=O)c1c(CSc2ccc(C)cc2)n(C)c2cc(Br)c(O)c(CN(C)C)c12	MEKK2 WT-MEK5 145 | MEKK2wt confirm inactive | MEKK2mut-MEK5 inactive | MEKK3 confirm inactive
CSc1ccccc1NC(=O)CN(C)Cc1ccc(Br)cc1	none (no result: GSK3A inh, STK33 inh)
c1ccc(-c2cn3nc(-c4ccccc4)c(-c4ccccc4)nc3n2)cc1	MEKK2 WT-MEK5 63[inhibitor] | MEKK2wt confirm inactive | MEKK2mut-MEK5 inactive | MEKK3 confirm inactive
CC1(C)CC(=O)C(C=Nc2ccncc2)=C(O)C1	MEKK2 WT-MEK5 -7.0[inhibitor], MEKK3 PB1 HTS 0.0[inhibitor] | MEKK2wt confirm inactive | MEKK2mut-MEK5 inactive | MEKK3 confirm inactive
